This is a sample that favours compounds with a hit; in the whole collection about 2.6% have one here.
FGF22 binding – binders of human FGF22 protein, primary screen, FGF22 synaptogenesis inhibitor project, biophysical, thermal shift, single point; Fibroblast growth factor 22 (Homo sapiens), Q9HCT0; recombinant FGF22 thermal shift, SYPRO orange fluorescence; percent of sucrose octasulfate shift, DMSO zero; activity (Tm shift, normalised), % at 9.99 µM; actives 1.5% (n = 340,000);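 active means mean Tm shift, scaled 0 neutral to 100 positive control, at about 1.3% or above, every replicate too, limit read from the data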
Target sequence (Q9HCT0 whole entry, looked up): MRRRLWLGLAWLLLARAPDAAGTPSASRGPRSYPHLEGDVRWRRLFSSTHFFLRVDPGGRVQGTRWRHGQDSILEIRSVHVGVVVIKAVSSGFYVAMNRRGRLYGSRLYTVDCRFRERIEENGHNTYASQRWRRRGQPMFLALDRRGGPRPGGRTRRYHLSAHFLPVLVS
NSD2 HMT inh – NSD2 histone methyltransferase inhibitors, primary screen, biochemical, AlphaScreen, single concentration, set 2. inhibition, % at 12.5 µM. NSD2 peptide methylation, 120 min. actives 0.54% (n = 310,000). AID 743445, 2014; in the data active means inhibition above about 50%
UCH37 DUB inh – inhibitors of human UCH37 deubiquitinase, primary screen, biochemical, Ub-AMC cleavage, fluorescence; actives 0.33% (n = 330,000); AID 588478, 2011; Ubiquitin carboxyl-terminal hydrolase isozyme L5 (Homo sapiens), Q9Y5K5; inhibition, % (concentration not given with the values); purified proteasome/UCH37;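 active means mean inhibition over replicate wells above about 20%, limit read from the data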;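 further: 0% = compound-free wells with enzyme and 100% = wells lacking proteasome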
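Test system – human UCH37 enzyme supplied as purified proteasome complex · Incubation – 30 min preincubation with enzyme, 25 min cleavage at room temperature · Detection – AMC fluorescence from Ub-AMC cleavage, excitation 355 nm, emission 460 nm · Benchmarks – no-proteasome wells (full inhibition) and compound-free wells (no inhibition)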
SIRT5 inh – SIRT5 desuccinylase inhibitors, primary screen, biochemical, fluorescence imaging, single point, set 5; NAD-dependent protein deacylase sirtuin-5, mitochondrial (Homo sapiens), Q9NXA8; Purified SirT5, succinyl-peptide AMC, trypsin-coupled fluorescence; inhibition, % at 15 µM; actives 1.1% (n = 330,000); AID 652115, 2013; in the data active means inhibition above about 15%
Target sequence (Q9NXA8 whole entry, looked up): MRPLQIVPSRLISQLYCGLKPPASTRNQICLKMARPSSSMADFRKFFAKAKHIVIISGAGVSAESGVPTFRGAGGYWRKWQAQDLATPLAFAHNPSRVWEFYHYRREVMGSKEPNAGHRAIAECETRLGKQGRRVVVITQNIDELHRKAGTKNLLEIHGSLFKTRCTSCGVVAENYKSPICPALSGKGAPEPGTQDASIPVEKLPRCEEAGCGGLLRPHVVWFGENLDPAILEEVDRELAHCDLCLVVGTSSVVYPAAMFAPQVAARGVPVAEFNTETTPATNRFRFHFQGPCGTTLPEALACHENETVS
CASP6 VEID inh – human caspase-6 inhibitors, primary screen, biochemical, VEID-R110 fluorescence, single point, set 2; P55212; purified caspase-6, Z-VEID-R110 cleavage fluorescence; inhibition, % at 12.5 µM; actives 0.53% (n = 350,000); AID 686996, 2013;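 active means mean inhibition across replicates at least about 35%, with every replicate also reaching that limit, limit read from the data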;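 further: 0% = median of neutral control wells and 100% = no fluorescence left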
* marks the source's active call; other numbers are inactive results; . = no result given; ! = not confirmed by another sample.

SMILES | FGF22 binding | NSD2 HMT inh | UCH37 DUB inh | SIRT5 inh | CASP6 VEID inh
O=C(C1CC1)N1CC(=O)N2[C@@H](CO)[C@@H](c3ccc(-c4cccnc4)cc3)[C@@H]2C1 | . | . | . | -5 | -8
CO[C@@H]1CN(C)C(=O)c2cc(NS(=O)(=O)c3cccc(F)c3)ccc2OC[C@H](C)N(C(=O)Cc2cccnc2)C[C@H]1C | 0 | . | . | 2 | -1
C[C@@H]1CN([C@H](C)CO)C(=O)c2cc(NS(C)(=O)=O)ccc2O[C@@H]1CN(C)C(=O)Nc1ccc(F)cc1 | -1 | . | . | -1 | 0
CC(C)OC(=O)CC(=O)CSc1nc2c(c(-c3cccs3)c1C#N)CCC2 | 44* | -2 | -5 | 6 | 4
C[C@H](CO)N1C[C@H](C)[C@@H](CN(C)C(=O)c2ccncc2)OCc2cnnn2CCCC1=O | 0 | . | . | 1 | 39*!
COC(=O)C[C@H]1CC[C@H]2[C@H](COc3ccc(NC(=O)c4cscn4)cc3C(=O)N2C)O1 | 0 | . | . | -3 | -3
CCN(CC)C(=O)c1sc(NC(=O)C(C)C)c(C#N)c1C | 44* | 0 | -1 | -5 | -4
O=C(COC(=O)CC1CC2CCC1C2)NCc1ccccc1 (stereo not drawn) | . | 0 | 0 | 35* | -4
COc1ccc(C(C(N)=O)c2ncc(C(F)(F)F)cc2Cl)cc1OC (stereo not drawn) | 43* | 2 | 4 | -1 | 0
Cc1ccc2c(c1)sc(=NC(=O)c1cccs1)n2C | 43* | 2 | -48 | -7 | 1
Cc1ccnc(NCc2cccc3ccccc23)c1 | 0 | 2 | 0 | 53* | 5
COc1ccc(CN(C)C[C@H]2Oc3ccc(NC(=O)CCCCCC(=O)Nc4ccccc4N)cc3CC(=O)N([C@H](C)CO)C[C@H]2C)cc1 | 0 | . | . | . | -1
CCc1nc2ccccc2c(C(=O)Oc2ccc(C(=O)OC)cc2)c1C | 44* | -4 | 3 | 0 | 0
O=C(C1CCC1)N1CC[C@@H]2[C@@H](CO)Nc3ccc(C#Cc4cccc(F)c4)cc3[C@@H]21 | 0 | . | . | 1 | 1
O=C(C[C@H]1CC[C@@H]2[C@H](COC[C@H](O)CN2C(=O)Nc2cc(Cl)cc(Cl)c2)O1)N1CCOCC1 | 0 | . | . | -7 | 1
C[C@@H]1CN([C@H](C)CO)C(=O)c2cc(NC(=O)CCN3CCOCC3)ccc2O[C@H]1CN(C)C(=O)Nc1cccc2ccccc12 | 0 | . | . | . | -3
CNC(=S)NCC(O)c1ccc([N+](=O)[O-])cc1 (stereo not drawn) | 44* | -2 | 2 | -3 | -3
COc1ccc(C2CCc3cc4c(cc3C2=NO)OCO4)cc1OC (stereo not drawn) | 43* | 5 | . | . | 5
C#Cc1ccc(CN2CCN(Cc3ccsc3)C(CCO)C2)cc1 (stereo not drawn) | . | . | 4 | -2 | -6
Cc1ccc(C2=NN(C(=O)c3ccco3)C(O)(C(F)(F)F)C2)cc1 (stereo not drawn) | 44* | 18 | 2 | -4 | 4
C[C@@H]1CN([C@H](C)CO)C(=O)c2ccccc2-c2ccccc2CO[C@H]1CN(C)C(=O)Oc1ccccc1 | 0 | . | . | 6 | 2
C[C@H]1CCCCO[C@H](CN(C)C(=O)CCCN(C)C)[C@@H](C)CN([C@@H](C)CO)C(=O)c2cc(NC(=O)Nc3ccc(F)cc3)ccc2O1 | -1 | . | . | 4 | 4
COc1ccc(S(=O)(=O)N(C)C[C@H]2OCCCC[C@H](C)Oc3ccc(NC(=O)Nc4cccc5ccccc45)cc3C(=O)N([C@H](C)CO)C[C@H]2C)cc1 | 1.7* | . | . | 6 | 1
CC(=O)N1CCCN(Cc2nc(C3(c4ccc(C)cc4)CCCC3)no2)CC1 | 0 | -4 | 1 | -2 | -8
C[C@@H]1CN([C@H](C)CO)C(=O)Cc2cc(NS(=O)(=O)c3ccccc3)ccc2O[C@H]1CN(C)Cc1ccc(C(F)(F)F)cc1 | 0 | . | . | 0 | 0
SMILES | FGF22 binding | NSD2 HMT inh | UCH37 DUB inh | SIRT5 inh | CASP6 VEID inh
O=C(CN1C(=O)NC2(CCCC2)C1=O)Nc1ccc(S(=O)(=O)N2CCOCC2)cc1 | 0 | -5 | . | 18* | 1
CC(C)c1cn(CC[C@H]2CC[C@H](NC(=O)c3cccc(F)c3)[C@@H](CO)O2)nn1 | 0 | . | . | 0 | 2
C[C@H](CO)N1C[C@H](C)[C@@H](CN(C)Cc2ccc(Cl)c(Cl)c2)OCCCC[C@H](C)Oc2ccc(NS(=O)(=O)c3cccs3)cc2C1=O | 0 | . | . | 19* | -2
O=C(CSc1ncnc2sc(-c3ccccc3)cc12)NC1CCS(=O)(=O)C1 (stereo not drawn) | 43* | 0 | -2 | 0 | 1
Cc1ccc(C(=O)n2nc(-n3cccc3)c3c(C)cc(C)nc32)cc1 | 0 | 0 | 7 | 26* | 0
CC=Cc1ccc2n(c1=O)C[C@@H]1[C@@H](CO)[C@H](C(=O)NCC3CCCCC3)[C@H]2N1C(=O)CC (mixture of isomers) | 0 | . | . | -24 | 1
O=C(NN=C/C=C/c1ccco1)c1cnccn1 | . | . | 25* | . | .
O=C(C[C@H]1CC[C@H]2[C@@H](COC[C@@H](O)CN2C(=O)c2ccncc2)O1)Nc1ccc(-c2ccccc2)cc1 | 0 | . | . | 27* | 3
C[C@@H]1CN([C@H](C)CO)C(=O)c2cc(C#CCN(C)C)cnc2O[C@@H]1CN(C)Cc1ccc2c(c1)OCO2 | 0 | . | . | 0 | -54
Cc1ccc(NC(=O)c2ccccc2)cc1-n1cnnn1 | 0 | -2 | -1 | -3 | 1
O=C(N[C@H]1CC[C@H](CCNS(=O)(=O)c2ccccc2Cl)O[C@@H]1CO)c1ccccc1 | 0 | . | . | 18* | -2
N#C[C@@H]1[C@@H](c2ccc(-c3ccncc3)cc2)[C@@H](CO)N1C(=O)C1CCOCC1 | 0 | . | . | -2 | 1
CCCCCc1nnc(NC(=O)Cc2ccc([N+](=O)[O-])cc2)s1 | 43* | -28 | 3 | 0 | -2
CC(C)C#Cc1ccc([C@H]2[C@@H](C#N)N(C(=O)C3CCC3)[C@H]2CO)cc1 | 0 | . | . | -3 | -3
C/C(=N\Nc1nc(C)cc(=O)[nH]1)C1CC1 | 0 | -2 | . | -2 | 1
COc1ccc(C2C(CN3CCOCC3)C(=O)N2c2ccccc2)cc1 (stereo not drawn) | 0 | -5 | 2 | 1 | 1
O=C(Oc1ccc(Nc2ncnc3ccccc23)cc1)c1cccnc1 | 0 | 1 | 4 | 3 | 38*
C[C@@H]1CN([C@@H](C)CO)C(=O)c2cc(NS(=O)(=O)c3ccc(Cl)cc3)ccc2O[C@H]1CN(C)S(=O)(=O)c1cccs1 | 0 | . | . | 5 | 2

Bioassay records: PubChem BioAssay, several laboratories
